According to ChEMBL document CHEMBL5303300, “EUbOPEN Chemogenomics Library - Multiplex” (2023):
“And” between values parts separate entries of the source, which are not always exact repeats. Equal entries are not always repeated.

Tested on: HEK-293T
Test: Multiplex assay against HEK293T
Assay type: toxicity, cell-based
Conditions: human, number of replicates 2
Summary of the method: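 Live cells were stained at seeding with Hoechst33342, BioTracker Green Microtubule Cytoskeleton Dye, MitoTracker Red and Annexin V Alexa Fluor 680, then imaged on a CQ1 microscope at 37°C and 5% CO2 after compound addition. CellPathfinder machine-learning gating split cells into Hoechst high-intensity objects or normal cells. Normal cells were split into healthy, pyknosed or fragmented nuclei, and pyknosed cells into mitotic or apoptotic. Tubulin, mitochondrial-mass and membrane-permeability phenotypes are per cents of healthy-nucleus cells.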

[1] = 12 h, 1 µM, compound concentration 1 uM
[2] = 12 h, 10 µM, compound concentration 10 uM
[3] = 24 h, 1 µM, compound concentration 1 uM
[4] = 24 h, 10 µM, compound concentration 10 uM
[5] = 48 h, 1 µM, compound concentration 1 uM
[6] = 48 h, 10 µM, compound concentration 10 uM

SMILES: CS(=O)(=O)c1ccc(C(=O)Nc2cc(F)cc(COc3ccc(Br)cc3CN3CC[C@H](O)C3)c2)c(Cl)c1.O=CO
- Population Apoptotic (%) [1]: 63%
- Population Healthy Nuclei (%) [1]: 81% and 82%
- Population Mitotic Cells (%) [1]: 45% and 36%
- Population Pyknosed Nuclei (%) [1]: 16% and 13%
- Total Cell Count [1]: 543 and 646
- Population Apoptotic (%) [2]: 68% and 69%
- Population Healthy Nuclei (%) [2]: 83% and 84%
- Population Mitotic Cells (%) [2]: 31% and 30%
- Population Pyknosed Nuclei (%) [2]: 13%
- Total Cell Count [2]: 462 and 578
- Population Apoptotic (%) [3]: 60% and 50%
- Population Healthy Nuclei (%) [3]: 82%
- Population Mitotic Cells (%) [3]: 39% and 49%
- Total Cell Count [3]: 757 and 913
- Population Apoptotic (%) [4]: 70%
- Population Healthy Nuclei (%) [4]: 79% and 83%
- Population Mitotic Cells (%) [4]: 29%
- Population Pyknosed Nuclei (%) [4]: 17%
- Total Cell Count [4]: 505 and 555
- Population Apoptotic (%) [5]: 34% and 23%
- Population Healthy Nuclei (%) [5]: 85%
- Population Mitotic Cells (%) [5]: 65% and 76%
- Population Pyknosed Nuclei (%) [5]: 3% and 4%
- Total Cell Count [5]: 1715 and 1868
- Population Apoptotic (%) [6]: 54% and 57%
- Population Healthy Nuclei (%) [6]: 85% and 80%
- Population Mitotic Cells (%) [6]: 46% and 42%
- Population Pyknosed Nuclei (%) [6]: 8% and 10%
- Total Cell Count [6]: 633 and 761
